NALP1 yeast inh: inhibitors of NALP1 inflammasome in yeast; S. cerevisiae NALP1/ASC/caspase-1 growth, X-gal OD620, 72 h; inhibition, % at 10 µM; hit rate 0.61% among 280,000; AID 2071; in the data active = inhibition mostly above about 24%, no sharp cut-off; inactive = mostly below about 32%
L major viab: inhibitors of Leishmania major promastigote growth; AID 1063; hit rate 9% among 200,000; inhibition, % at 10 µM; Leishmania major promastigotes, resazurin fluorescence viability; in the data active = inhibition above about 50%;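 note: promastigotes grown with compound for 44 hours at 28 °C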
PolyA inhibitor: blocks polyadenylation in yeast reporter cells. S. cerevisiae SKY197-pL101 polyadenylation reporter, beta-gal luminescence; efflux-impaired pdr1/pdr3 knockout yeast; score 100 = 6 SD above DMSO. activity score, % at 12 µM. hit rate 0.02% among 300,000. AID 1875;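 active = lowest replicate activity score at least 50, where 100 means six control SD above control mean; inconclusive = lowest score under 50 but half or more replicates reach 50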;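 note: yeast exposed to compound for 9 h at 30 °C; higher score means more reporter readthrough which indicates perturbed polyadenylation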
NLRP3 yeast inh: inhibitors of NALP3 inflammasome in yeast; Yeast reconstituted NLRP3/ASC/caspase-1, beta-gal luminescence, 24 h; inhibition, % at 10 µM; hit rate 0.39% among 330,000;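 active = inhibition of 50% or more; inactive = inhibition below 50%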
Calb FLC: affects C. albicans growth with fluconazole. C. albicans CaCi-2 + fluconazole, Alamar Blue growth, 48 h. growth inhibition, % (test concentration not listed). hit rate 0.57% among 300,000. AID 1979;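 active = growth inhibition above about 58% in most replicates, limit read from the data, passing the limit was not always enough; inconclusive = exactly half the replicates above a set limit; inactive = most replicates below a set limit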;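 note: all wells also contain fluconazole at 8 µg/ml as a sub-toxic cotreatment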
T cruzi repl: blocks replication of Trypanosoma cruzi | inhibition, % (no concentration beside the values) | hit rate 1.4% among 300,000 | AID 1885 | T. cruzi beta-gal in NIH3T3, luminescence, 90 h;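 active = mean inhibition across valid replicates above about 55%, limit read from the data; inconclusive = mean below that limit but half or more replicates reach it; inactive = mean below it, under half of replicates reach it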;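 note: signal also drops with host cell toxicity which is not excluded here; higher percent means less beta-gal luminescence so fewer parasites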
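Incubation – ≥90 h infection period, 3 h prior cell attachment · System – NIH/3T3 fibroblasts plus reporter T. cruzi · Doses – compound pinned at 50 nL/well, DMSO · Read-out basis – percent inhibition of parasite-derived β-gal signal · Signal – luminescent β-galactosidase signal after 60 min lysis · Also added – 5000 T. cruzi trypomastigotes/well · Medium – Low-serum DMEM with 2% FBS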
Of the large screens only hits and unclear results are named; the others gave an inactive call. Only a selection was taken, and hits are over-represented in it overall.

CC(=O)c1ccc(-n2cc(-c3ccc(C(C)(C)C)cc3)[n+]3c2SCCC3)cc1	L major viab 100, Calb FLC 101, T cruzi repl 68
CCOC(=O)N1CCN(S(=O)(=O)c2ccc(C(=O)N(CCN(C)C)c3nc4ccc(Cl)cc4s3)cc2)CC1	T cruzi repl 76 (no result: L major viab)
CCCN(C(=O)c1cc(C)ccc1C)c1c(N)n(Cc2ccccc2)c(=O)[nH]c1=O	none (no result: NALP1 yeast inh, L major viab, PolyA inhibitor, Calb FLC, T cruzi repl)
CCN(CC)S(=O)(=O)c1cccc2cccnc12	none
CCOc1ccc(-c2nc(S(=O)(=O)c3ccccc3)c(NCc3cccnc3)o2)cc1	L major viab 83
CC1CCN(CCCNC(=O)c2ccc3c(=O)n(CCc4ccccc4)c(=O)[nH]c3c2)CC1	L major viab 97.3
CC(Sc1n[nH]c(N)n1)C(=O)C12CC3CC(CC(C3)C1)C2 (configuration not stated)	none
Cc1cccc(C)c1NC(=O)CN(C)CC(=O)c1c(N)n(Cc2ccccc2)c(=O)n(C)c1=O	none (no result: NALP1 yeast inh, L major viab, PolyA inhibitor, Calb FLC, T cruzi repl)
O=C(COC(=O)c1cc(Cl)nc(Cl)c1)Nc1ccc(Cl)c(S(=O)(=O)N2CCOCC2)c1	none (no result: NALP1 yeast inh, L major viab, PolyA inhibitor, Calb FLC, T cruzi repl)
COc1ccc(N/C=C2/Sc3ccccc3NC2=O)cc1	T cruzi repl 68
O=C(c1cccc(C(F)(F)F)c1)C1CCCN(Cc2ccc(OCCO)cc2)C1 (configuration not stated)	L major viab 81.0, T cruzi repl 62.7
O=C(CNS(=O)(=O)c1ccc(Br)s1)NCC1COc2ccccc2O1 (configuration not stated)	L major viab 59.4, Calb FLC 88.0
COc1cc2c(cc1OC)CN(C(=O)c1ccc(S(=O)(=O)N(C)c3ccccc3)cc1)CC2	L major viab 99
COc1ccc(CN2C(=O)C(=O)N(CC(N)=O)C2=O)cc1	none
Cc1nc2c(-c3ccccc3)c[nH]n2c(=O)c1Cc1ccccc1	L major viab 58.9, T cruzi repl 62.1
CCOc1cc(NC(=S)NCC2CCCO2)c(OCC)cc1NC(=O)c1ccccc1F (configuration not stated)	none
COc1ccc(OCC(=O)NC(=S)Nc2ccc(S(=O)(=O)Nc3cc(C)on3)cc2)cc1	none (no result: L major viab)
Cc1ccc(-n2sc3ccccc3c2=O)cc1S(=O)(=O)N1CCCCC1	L major viab 89.1, T cruzi repl 77.6
Cc1cccc(NC(=O)C2Cc3ccccc3CN2C(=O)OCc2ccccc2)c1C (configuration not stated)	L major viab 98
Cc1cccc(NC(=O)CSc2nnc(CNC(=O)c3ccc(S(=O)(=O)N(C)C)cc3)n2-c2cccc(C)c2)c1	L major viab 72.1
O=C(CSc1nc2ccc(NC(=O)c3ccccc3C(=O)O)cc2s1)Nc1ccc(F)c([N+](=O)[O-])c1	none (no result: L major viab)
CN(C)Cc1c(-c2ccc(Cl)cc2)nc2ccccn12	none
COC(=O)c1ccc(COc2ccc(/C=C(\C#N)c3nc4ccccc4[nH]3)cc2OC)o1	Calb FLC 79
O=C(CN1CCN(Cc2ccccc2)CC1)Nc1ccc([N+](=O)[O-])cc1C(=O)Nc1ccccc1F	L major viab 99.2
CC(=O)c1c(C)[nH]c(C(=O)OCC(=O)Nc2cc(C(F)(F)F)ccc2N2CCOCC2)c1C	none
COc1ccc(NC(=S)N(CCc2c(C)[nH]c3ccccc23)Cc2cccnc2)cc1	L major viab 100.2
COC(=O)c1ccc(NC(=O)COC(=O)c2cccc3c(=O)c(C)c(-c4ccccc4)oc23)cc1	Calb FLC inconclusive
CCOC(=O)C1(Cc2ccc(Cl)cc2)CCN(C(C)Cc2ccc(O)c(OC)c2)CC1 (configuration not stated)	none (no result: L major viab)
C=CCn1cnc2c(c1=O)c1nc3ccccc3nc1n2Cc1ccccc1	none (no result: L major viab, PolyA inhibitor, NLRP3 yeast inh, Calb FLC, T cruzi repl)
CC(C)CN(CC(C)C)c1ccc(/C=N/n2cnnc2)cc1[N+](=O)[O-]	none
CCNC(=S)NCCN1CCOCC1	none
COc1ccc([N+](=O)[O-])cc1NC(=O)c1cn(-c2ccc(Cl)cc2)c(=O)c2ccccc12	L major viab 59.7
CCCCn1c(-c2cccc3ccccc23)nc2cc3[nH]c(=O)c(C(C)C)nc3cc21	T cruzi repl 63 (no result: L major viab)
Oc1ccc(C[C@@H]2CNCCN2CC2(c3ccccc3)CC2)cc1	none (no result: NALP1 yeast inh, L major viab)
Cc1cccc(C)c1NC(=O)CCCSc1nnc(-c2ccc(Cl)cc2)n1-c1ccccc1	L major viab 56
COc1cc(OC)cc(C(=O)Nc2nnc(-c3cccnc3)o2)c1	none
Cc1ccc(N=Nc2c(N)n[nH]c2N)cc1	none (no result: L major viab)
COC(=O)Cn1c(=NC(=O)c2ccc(S(=O)(=O)N3CCc4ccccc4C3)cc2)sc2cc(OC)ccc21	L major viab 87
CN(C)c1ccc(P(=O)(Nc2cccc(C(F)(F)F)c2)N2CCOCC2)c(NC(=O)c2cccs2)c1 (configuration not stated)	L major viab 59.0
S=c1[nH]nc(Cc2sc(-c3ccccc3)nc2-c2ccccc2)o1	none
Cc1ccc(-c2nc(NC(=O)c3ccc(S(=O)(=O)N(CCC#N)CCC#N)cc3)sc2-c2ccccc2)cc1	T cruzi repl 56
CCOc1ccc(S(=O)(=O)Nc2ccccc2C(=O)Nc2ccccc2N2CCOCC2)cc1	none
Cc1onc(-c2c(F)cccc2Cl)c1C(=O)Nc1sc2c(c1C(N)=O)CCC2	L major viab 63
Cc1c(C(c2ccccc2)c2c(C)n(C)n(-c3ccccc3)c2=O)c(=O)n(-c2ccccc2)n1C	none (no result: L major viab)
CCOC(=O)C1=C(c2ccccc2)Nc2ncnn2C1c1ccc(OC)c(OC)c1OC (configuration not stated)	L major viab 86.2, T cruzi repl 55.9
Cc1cc(C)nc(SCc2csc(-c3ccccc3)n2)n1	none
O=C(Nc1ccc2oc(-c3cccnc3)nc2c1)c1ccc(Br)o1	none
O=C(/C=C/c1ccc(F)cc1)NCCCn1ccnc1	none (no result: L major viab)
Cc1cccc(C)c1Oc1nc(-c2ccccc2)ncc1S(=O)(=O)c1ccccc1	L major viab 53.9
COc1cccc(OCC(O)CN2CCN(c3ccc(F)cc3)CC2)c1 (configuration not stated)	none (no result: L major viab)
COc1ccc(OC)c(CCNC(=O)c2cccc(NC3=NC4CS(=O)(=O)CC4S3)c2)c1 (configuration not stated)	none (no result: L major viab)
COc1ccc(C(=O)N[C@H](C(=O)Nc2nc3c(s2)CCCC3)C(C)C)cc1	none
Cc1ccc(C(=O)N/N=C\c2ccc(OC(=O)c3cccc(F)c3)cc2)cn1	none (no result: L major viab)
O=C(Nc1ccccc1)c1ccccc1OCc1cccc([N+](=O)[O-])c1	L major viab 54.6
CCN(CC)CCNc1nc(-c2ccccc2)c2c(c1C#N)CC(C)(C)OC2	T cruzi repl 56
O=CN/C=C/c1cc(O)ccc1O	none (no result: L major viab, PolyA inhibitor, Calb FLC, T cruzi repl)
O=C(CNC(=S)NC(=O)c1ccc(Cl)cc1)c1ccccc1	L major viab 88
O=C(Cn1nnc(-c2ccc3c(c2)OCO3)n1)Nc1ccccc1C(=O)O	none (no result: L major viab)
c1ccc2c(c1)ncn2CCCCOc1ccc2c(c1)CCC2	L major viab 55.5
O=C(Nc1ccc2c(c1)CCC2)c1ccc(F)cc1	none
CC(C)n1c(/C=C/[C@@H](O)C[C@@H](O)CC(=O)O)c(-c2ccc(F)cc2)c2ccccc21	none (no result: L major viab)
Cc1cc(C)n(-c2nc(NC(C)C)nc(NC(C)C)n2)n1	none
COc1ccc(OC)c(NC(=O)CSc2nc3ccccc3cc2Cc2ccccc2)c1	L major viab 82
COc1ccc(C2=Nc3ccccc3OC2)cc1	L major viab 98

Screens deposited in PubChem by several laboratories.
